According to ChEMBL document CHEMBL1128174, “Enhanced D1 affinity in a series of piperazine ring substituted 1-piperazino-3-arylindans with potential atypical antipsychotic activity” (J Med Chem, 1995):
One block for each compound: values may come before it.

Assays:
[1] = target: T1, Adrenergic receptor alpha-1 (Rattus norvegicus, UniProt P15823+P23944+P43140); experiment: Binding affinity against Alpha-1 adrenergic receptor, activity is expressed as IC50 values; format: protein assay
T1 sequence (P15823 whole entry): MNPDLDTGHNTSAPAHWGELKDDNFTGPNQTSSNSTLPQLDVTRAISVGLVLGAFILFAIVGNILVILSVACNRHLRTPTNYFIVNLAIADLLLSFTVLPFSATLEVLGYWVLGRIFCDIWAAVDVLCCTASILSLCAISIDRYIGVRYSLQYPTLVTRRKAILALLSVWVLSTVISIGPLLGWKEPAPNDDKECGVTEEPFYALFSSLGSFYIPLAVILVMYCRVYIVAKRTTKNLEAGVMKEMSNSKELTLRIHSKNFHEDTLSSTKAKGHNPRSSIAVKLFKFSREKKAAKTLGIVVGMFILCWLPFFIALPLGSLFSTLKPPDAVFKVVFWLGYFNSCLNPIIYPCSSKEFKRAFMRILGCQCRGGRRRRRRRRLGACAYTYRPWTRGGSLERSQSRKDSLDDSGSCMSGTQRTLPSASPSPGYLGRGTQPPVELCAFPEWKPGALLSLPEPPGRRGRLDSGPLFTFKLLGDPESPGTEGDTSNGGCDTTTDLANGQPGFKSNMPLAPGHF
T1 sequence (P23944 whole entry): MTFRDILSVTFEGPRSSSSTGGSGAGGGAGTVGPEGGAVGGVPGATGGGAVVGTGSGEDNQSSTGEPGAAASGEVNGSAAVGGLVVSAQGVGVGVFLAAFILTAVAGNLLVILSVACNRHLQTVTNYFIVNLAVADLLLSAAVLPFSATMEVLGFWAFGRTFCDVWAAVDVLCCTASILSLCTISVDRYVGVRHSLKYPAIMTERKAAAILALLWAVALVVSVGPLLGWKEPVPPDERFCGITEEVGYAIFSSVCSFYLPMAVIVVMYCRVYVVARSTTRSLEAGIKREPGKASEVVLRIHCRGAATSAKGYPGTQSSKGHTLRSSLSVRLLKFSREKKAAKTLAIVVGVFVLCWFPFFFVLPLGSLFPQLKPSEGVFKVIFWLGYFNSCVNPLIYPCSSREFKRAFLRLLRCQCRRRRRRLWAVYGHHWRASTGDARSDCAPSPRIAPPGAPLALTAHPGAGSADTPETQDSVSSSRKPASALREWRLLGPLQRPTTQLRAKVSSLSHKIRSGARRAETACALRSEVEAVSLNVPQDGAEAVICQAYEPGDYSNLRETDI
T1 sequence (P43140 whole entry): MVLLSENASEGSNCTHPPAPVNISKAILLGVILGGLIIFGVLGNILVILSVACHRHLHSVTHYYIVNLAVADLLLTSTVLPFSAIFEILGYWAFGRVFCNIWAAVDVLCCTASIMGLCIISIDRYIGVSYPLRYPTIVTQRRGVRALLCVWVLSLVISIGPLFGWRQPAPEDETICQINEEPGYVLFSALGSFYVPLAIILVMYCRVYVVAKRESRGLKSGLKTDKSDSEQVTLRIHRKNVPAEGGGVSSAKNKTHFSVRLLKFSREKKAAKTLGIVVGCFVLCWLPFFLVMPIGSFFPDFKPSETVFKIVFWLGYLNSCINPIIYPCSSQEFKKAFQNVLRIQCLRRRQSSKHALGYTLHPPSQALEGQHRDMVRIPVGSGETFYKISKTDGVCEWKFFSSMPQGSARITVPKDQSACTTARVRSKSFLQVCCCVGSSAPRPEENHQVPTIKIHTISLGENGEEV

Mus musculus = species on record: Mus musculus; experiment: Antagonism of methyl phenidate-induced gnawing behavior in mice; format: functional
How it was run: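 Test compound given ip (or sc) 2 h before methyl phenidate (60 mg/kg); mice housed in pairs on corrugated cardboard in gnawing cages, 5–9 pairs per dose.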

Rattus norvegicus [2] = species on record: Rattus norvegicus; experiment: Cataleptogenic effect in rats; format: functional
How it was run: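 Rats scored on a vertical wire grid hourly 1–6 h after dosing; catalepsy counted when immobility lasted at least 15 s.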

D(2) dopamine receptor = D(2) dopamine receptor (Rattus norvegicus, UniProt P61169); experiment: Binding affinity against dopamine receptor D2
Chain of D(2) dopamine receptor (P61169 whole entry): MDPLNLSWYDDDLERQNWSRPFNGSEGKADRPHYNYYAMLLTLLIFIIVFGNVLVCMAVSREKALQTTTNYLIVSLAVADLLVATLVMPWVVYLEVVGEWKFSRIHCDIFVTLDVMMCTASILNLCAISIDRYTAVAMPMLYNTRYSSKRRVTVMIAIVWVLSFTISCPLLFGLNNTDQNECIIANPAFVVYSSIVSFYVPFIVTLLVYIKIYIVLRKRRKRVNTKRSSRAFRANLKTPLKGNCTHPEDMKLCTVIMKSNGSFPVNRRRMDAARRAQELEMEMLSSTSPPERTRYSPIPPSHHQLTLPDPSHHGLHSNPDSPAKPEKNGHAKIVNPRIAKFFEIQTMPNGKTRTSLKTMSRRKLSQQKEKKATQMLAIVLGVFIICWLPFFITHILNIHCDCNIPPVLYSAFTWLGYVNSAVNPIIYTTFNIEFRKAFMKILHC

D(1A) dopamine receptor [3] = target: T2, D(1A) dopamine receptor (Rattus norvegicus, UniProt P18901); experiment: The compound was tested for the binding affinity against Dopamine receptor D1 activity is expressed as IC50 values.
T2 sequence (P18901 whole entry): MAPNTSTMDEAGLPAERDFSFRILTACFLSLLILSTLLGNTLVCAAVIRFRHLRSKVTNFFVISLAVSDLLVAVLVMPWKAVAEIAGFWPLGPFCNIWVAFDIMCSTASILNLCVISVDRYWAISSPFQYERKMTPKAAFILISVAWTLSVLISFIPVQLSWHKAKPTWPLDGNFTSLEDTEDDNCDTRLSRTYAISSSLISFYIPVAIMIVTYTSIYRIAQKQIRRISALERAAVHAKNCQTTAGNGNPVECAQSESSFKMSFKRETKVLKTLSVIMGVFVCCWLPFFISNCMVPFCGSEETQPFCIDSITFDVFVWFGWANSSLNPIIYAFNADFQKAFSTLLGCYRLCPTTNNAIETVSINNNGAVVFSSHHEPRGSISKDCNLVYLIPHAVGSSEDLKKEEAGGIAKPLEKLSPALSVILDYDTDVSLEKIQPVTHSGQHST
How it was run: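 [3H]SCH 23390 displaced from rat striatal membrane preparations; IC50 read from log-concentration–effect curves, two complete curves of five test concentrations run in triplicate over three decades.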

[4] = target: 5-hydroxytryptamine receptor 2A (Rattus norvegicus, UniProt P14842); experiment: Binding affinity for 5-hydroxytryptamine 2A receptor, activity is expressed as IC50 values.
Chain of 5-hydroxytryptamine receptor 2A (P14842 whole entry): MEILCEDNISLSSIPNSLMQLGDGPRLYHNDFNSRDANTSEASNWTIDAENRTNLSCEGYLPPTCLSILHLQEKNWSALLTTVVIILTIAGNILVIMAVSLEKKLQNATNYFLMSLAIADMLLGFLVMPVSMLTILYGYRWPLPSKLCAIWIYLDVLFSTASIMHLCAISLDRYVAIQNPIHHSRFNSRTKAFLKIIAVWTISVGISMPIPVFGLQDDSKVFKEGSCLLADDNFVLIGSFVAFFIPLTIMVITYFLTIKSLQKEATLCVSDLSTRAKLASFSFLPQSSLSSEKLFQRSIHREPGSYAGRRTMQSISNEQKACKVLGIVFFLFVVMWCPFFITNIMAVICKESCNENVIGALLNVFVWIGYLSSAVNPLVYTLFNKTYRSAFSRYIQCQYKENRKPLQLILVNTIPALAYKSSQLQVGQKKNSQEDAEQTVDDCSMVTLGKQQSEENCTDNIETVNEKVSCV

Rattus norvegicus [5] = species on record: Rattus norvegicus; experiment: In vitro inhibition of [3H]5-HT uptake in rat brain (minus pons, medulla oblongata and cerebellum) homogenates.; format: functional
Rattus norvegicus [6] = species on record: Rattus norvegicus; experiment: In vitro inhibition of [3H]NE uptake in rat occipital lobe (plus temporal cortex) homogenates.; format: functional
Rattus norvegicus [7] = species on record: Rattus norvegicus; experiment: In vitro inhibition of [3H]dopamine uptake in rat corpus striatum homogenates.; format: functional
D(1A) dopamine receptor [8] = target: T2, D(1A) dopamine receptor; experiment: Binding affinity for dopamine receptor D1, activity is expressed as IC50 values.
[9] = Rattus norvegicus, read-out: ED50

IC50 [1]: 14 nM
SMILES: CN1CCN(C2CC(c3ccsc3)c3ccc(Cl)cc32)CC1(C)C (configuration not stated)
ED50 (Mus musculus; Mus musculus, read-out: ED50): 1.3 µmol/kg | ED50 (Rattus norvegicus [2]; [9]): 44 µmol/kg

IC50 [1]: 94 nM
SMILES: CN1CCN(C2CC(c3ccc(F)cc3)c3cc(Cl)ccc32)CC1(C)C (configuration not stated)
ED50 (Mus musculus; Mus musculus, read-out: ED50): > 110 µmol/kg

IC50 [1]: 15 nM
SMILES: CN1CCN(C2CC(c3ccc(F)cc3)c3cccc(F)c32)CC1(C)C (configuration not stated)
ED50 (Mus musculus; Mus musculus, read-out: ED50): 6.9 µmol/kg | ED50 (Rattus norvegicus [2]; [9]): > 90 µmol/kg

IC50 (D(2) dopamine receptor): 690 nM | IC50 (D(1A) dopamine receptor [3]): 480 nM
SMILES: CN1CCN(C2CC(c3ccccc3)c3ccccc32)CC1 (configuration not stated)

IC50 (D(1A) dopamine receptor [3]): 8.3 nM
SMILES: OCCN1CCN(C2CC(c3ccc(F)cc3)c3ccc(Cl)cc32)CC1 (configuration not stated)

IC50 (D(1A) dopamine receptor [3]): 1800 nM
SMILES: OCCN1CCN(C2CC(c3ccc(F)cc3)c3cc(Cl)ccc32)CC1 (configuration not stated)

IC50 (D(1A) dopamine receptor [3]): 2000 nM
SMILES: OCCN1CCN(C2CC(c3ccc(F)cc3)c3c(Cl)cccc32)CC1 (configuration not stated)

SMILES: CN1CCN(C2CC(c3ccccc3)c3ccc(Cl)cc32)CC1(C)C (single isomer, unassigned; (-))
IC50 [4]: 4.4 nM | IC50 [1]: 10 nM | IC50 (D(2) dopamine receptor): 9.5 nM | ED50 (Mus musculus): 8.8 µM/kg | ED50 (Rattus norvegicus [2]): >85 µM/kg | IC50 (Rattus norvegicus [5]): 4000 nM | IC50 (Rattus norvegicus [6]): 1700 nM | IC50 (Rattus norvegicus [7]): 390 nM | IC50 (D(1A) dopamine receptor [8]): 1.1 nM

SMILES: CC1(C)CN(C2CC(c3ccsc3)c3ccc(Cl)cc32)CCN1 (single isomer, unassigned; (-))
IC50 [4]: 1.9 nM | IC50 [1]: 25 nM | IC50 (D(2) dopamine receptor): 7.1 nM | ED50 (Mus musculus; Mus musculus, read-out: ED50): 11 µmol/kg | ED50 (Rattus norvegicus [2]; [9]): > 49 µmol/kg | IC50 (Rattus norvegicus [5]): 4500 nM | IC50 (Rattus norvegicus [6]): 4000 nM | IC50 (Rattus norvegicus [7]): 2700 nM | IC50 (D(1A) dopamine receptor [8]): 0.84 nM

SMILES: CN1CCN(C2CC(c3ccccc3)c3ccc(Cl)cc32)CC1(C)C (stereo in doubt; 38)
IC50 [1]: 23 nM | ED50 (Mus musculus): 24 µM/kg | ED50 (Rattus norvegicus [2]; [9]): > 76 µmol/kg

SMILES: CN1CCN(C2CC(c3ccc(F)cc3)c3ccc(F)cc32)CC1(C)C (stereo in doubt; 40)
IC50 [1]: 12 nM | ED50 (Mus musculus): 2.1 µM/kg | ED50 (Rattus norvegicus [2]): >68 µM/kg

SMILES: CC1(C)CN(C2CC(c3ccc(F)cc3)c3ccc(Cl)cc32)CCN1 (stereo in doubt; 41)
IC50 [1]: 39 nM | ED50 (Mus musculus; Mus musculus, read-out: ED50): 6.7 µmol/kg | ED50 (Rattus norvegicus [2]; [9]): > 48 µmol/kg

SMILES: CN1CCN(C2CC(c3ccc(F)cc3)c3ccccc32)CC1(C)C (stereo in doubt; (-)-39)
IC50 [4]: 2.9 nM | IC50 [1]: 4.4 nM | IC50 (D(2) dopamine receptor): 12 nM | ED50 (Mus musculus): 7.2 µM/kg | ED50 (Rattus norvegicus [2]): >44 µM/kg | IC50 (Rattus norvegicus [5]): 10000 nM | IC50 (Rattus norvegicus [6]): 17000 nM | IC50 (Rattus norvegicus [7]): 5200 nM | IC50 (D(1A) dopamine receptor [8]): 2.5 nM

SMILES: CN1CCN(C2CC(c3ccc(F)cc3)c3ccc(F)cc32)CC1(C)C (stereo in doubt; (-)-40)
IC50 [4]: 1.9 nM | IC50 [1]: 4.7 nM | IC50 (D(2) dopamine receptor): 6.8 nM | ED50 (Mus musculus): 1 µM/kg | ED50 (Rattus norvegicus [2]; [9]): 42 µmol/kg | IC50 (Rattus norvegicus [5]): 12000 nM | IC50 (Rattus norvegicus [6]): > 10000 nM | IC50 (Rattus norvegicus [7]): 4000 nM | IC50 (D(1A) dopamine receptor [8]): 0.71 nM

SMILES: CC1(C)CN(C2CC(c3ccc(F)cc3)c3ccc(Cl)cc32)CCN1 (stereo in doubt; (-)-41)
IC50 [4]: 3.7 nM | IC50 [1]: 12 nM | IC50 (D(2) dopamine receptor): 9 nM | ED50 (Mus musculus): 5.6 µM/kg | ED50 (Rattus norvegicus [2]): >84 µM/kg | IC50 (Rattus norvegicus [5]): 1800 nM | IC50 (Rattus norvegicus [6]): 2200 nM | IC50 (Rattus norvegicus [7]): 400 nM | IC50 (D(1A) dopamine receptor [8]): 1.1 nM
